Bioassay records (PubChem BioAssay)
GalR3 antag = GalR3 antagonists in HEK293 cells, primary screen, cell-based, fluorescence readout | HEK293 GalR3-CNG cAMP membrane potential fluorescence; galR3 body fused to GalR1 C-terminus | inhibition, % at 3 µM | hit rate 0.44% among 360,000 | AID 651719, 2012;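 active = inhibition above the screen-wide average plus 3 SD, cut at about 13% in these data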;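 note: forskolin and galanin both at EC90 stimulate the cells; cAMP rise reported by CNG channel membrane potential dye signal; 0% = forskolin plus galanin with DMSO and 100% = forskolin alone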
Target sequence (O60755 1-299 limits assumed): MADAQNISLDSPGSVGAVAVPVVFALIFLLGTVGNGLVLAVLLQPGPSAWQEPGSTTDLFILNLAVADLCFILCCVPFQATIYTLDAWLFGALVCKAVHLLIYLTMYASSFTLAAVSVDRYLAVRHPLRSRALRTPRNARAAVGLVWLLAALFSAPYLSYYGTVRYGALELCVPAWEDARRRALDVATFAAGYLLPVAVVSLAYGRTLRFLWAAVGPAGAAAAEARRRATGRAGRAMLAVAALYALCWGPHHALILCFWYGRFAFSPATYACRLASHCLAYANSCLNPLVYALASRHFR
NR2E3 ag-1 = NR2E3 agonists in two-hybrid cells, primary screen, cell-based, luminescence, CHO-S, Gal4-NCOR/VP16-NR2E3; Photoreceptor-specific nuclear receptor (Homo sapiens), Q9Y5X4; luciferase; hit rate 0.35% among 360,000; inhibition of corepressor binding, % at 3.98 µM;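 active = inhibition above the mean of all tested compounds plus 3 SD, cut at about 70% in these data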;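 note: 0% = DMSO with NR2E3 transfected cells and 100% = cells lacking NR2E3 construct; higher means lower luciferase signal from less NR2E3 corepressor binding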
Target sequence (Q9Y5X4 whole entry, looked up, the tested form may be a part): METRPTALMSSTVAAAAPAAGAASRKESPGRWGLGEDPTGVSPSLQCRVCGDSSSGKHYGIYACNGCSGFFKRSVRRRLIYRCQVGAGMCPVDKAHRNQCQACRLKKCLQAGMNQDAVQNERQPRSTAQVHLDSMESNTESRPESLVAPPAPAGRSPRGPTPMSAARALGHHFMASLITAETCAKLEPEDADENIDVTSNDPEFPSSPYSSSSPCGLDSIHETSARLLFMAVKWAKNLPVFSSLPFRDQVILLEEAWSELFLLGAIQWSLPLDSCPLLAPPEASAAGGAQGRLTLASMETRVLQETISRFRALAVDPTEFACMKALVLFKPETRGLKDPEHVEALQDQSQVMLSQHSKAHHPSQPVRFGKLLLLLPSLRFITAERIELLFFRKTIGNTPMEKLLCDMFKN
Gli-Sufu antag = Gli-Sufu pathway antagonists, primary screen, luciferase luminescence, Sufu-KO-LIGHT cells, uHTS | Sufu-KO-LIGHT fibroblasts, Gli luciferase reporter luminescence | AID 588413, 2011 | hit rate 0.74% among 340,000 | inhibition, % at 5 µM;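 active = inhibition above about 55%, limit read from the data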;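 note: 0% = DMSO-treated cells and 100% = wells with medium but no cells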
697 NFkB inh = inhibitors of PMA/ionomycin-induced NF-kB reporter, 697 cells, primary screen, B-cell NF-kB inhibitor project, cell-based, luminescence, uHTS | 697 B-cell NF-kB luciferase reporter, 16 h | inhibition, % at 4 µM | hit rate 0.33% among 330,000; in the data active = inhibition above about 35%
NR2E3 ag-2 = inhibitors of NR2E3-RetCOR corepressor binding, primary screen, NR2E3 agonist project, biochemical, TR-FRET, GST-NR2E3, biotin-RetCOR | AID 2300, 2010 | inhibition of corepressor binding, % at 4.78 µM | hit rate 0.12% among 320,000 | 1536-well;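 active = percent inhibition above the cutoff of mean plus 3 SD of all tested compounds, set per screening campaign, cut at about 20% in these data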;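 note: 0% = DMSO wells and 100% = biotin wells as full block of FRET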
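System: GST-tagged NR2E3 plus biotinylated RetCOR corepressor; Buffer or medium: pH 7.5 Tris-based buffer; Probe or stimulus: RetCOR corepressor, biotinylated, 7 nM; Doses: compound at 4.8 µM, single dose; Schedule: 5 h incubation at 4 °C; Technique: time-resolved FRET; Evaluation: percent inhibition of TR-FRET ratio; Replication: one well per compound, singlicate testing.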
Jurkat NFkB inh = inhibitors of induced NF-kB luciferase reporter, primary screen, TCR NF-kB activation inhibitor project, cell-based, luminescence, uHTS; AID 435003, 2010; inhibition, % at 4 µM; Jurkat, PMA/ionomycin-induced NF-kB luciferase reporter; hit rate 0.53% among 330,000; in the data active = inhibition above about 50%
697 NFkB conf = PMA/ionomycin-induced NF-kB reporter inhibitors, 697 retest, confirmation, B-cell NF-kB inhibitor project, cell-based, luminescence, single concentration; shares compounds with 697 NFkB inh; 697 B-cell NF-kB luciferase, 16 h; inhibition, % at 4 µM; hit rate 35% among 2,000; AID 449746, 2010; in the data active = inhibition mostly above about 28%, no sharp cut-off; inactive = mostly below about 22%
Numbers without * were called inactive; i = inactive; nt = no result given. Shown are actives, neighbours in structure and some others; about 1.8% of the full set was active somewhere.

SMILES | GalR3 antag | NR2E3 ag-1 | Gli-Sufu antag | 697 NFkB inh | NR2E3 ag-2 | Jurkat NFkB inh | 697 NFkB conf
Clc1ccc(-c2nc3n(n2)Cc2ccccc2-3)cc1 | 0.5 | -127.3 | -122.0 | -374.4 | 3.0 | -116.2 | -301.1
COc1cc(C2NC(=O)NC(C)=C2C(=O)OC(C)(C)C)ccc1OCC(=O)O (configuration not stated) | -4.7 | -18.6 | 3.8 | 40.1* | 5.6 | 1.5 | 10.2
COc1ccccc1/C=C1\SC(=S)N(CC(=O)Nc2nnc(C)s2)C1=O | -3.8 | nt | nt | 71.6* | 2.2 | 0.8 | 2.9
COc1cc(-c2noc(C)c2/C=C/c2ccc(C(=O)O)cc2)cc(OC)c1OC | -2.3 | -32.2 | -16.2 | 36.8* | 4.8 | -20.2 | 25.9
Cc1c(Cc2ccccc2)c(=O)oc2c(C)c(OCC(=O)NCC3CCC(C(=O)O)CC3)ccc12 (configuration not stated) | -1.4 | -42.0 | -14.0 | 39.5* | -0.4 | -10.8 | 26.8
c1ccc(-c2cn3c4c(sc3n2)CCCC4)cc1 | -4.6 | -121.1 | -94.7 | -335.5 | 1.6 | -7.8 | -383.3
COc1ccc(COc2cc(-c3cccc(OC)c3)nc3ccc(NC(C)=O)cc23)cc1 | -3.1 | -26.9 | -0.3 | 1.1 | 2.1 | 1.3 | nt
Cc1ccc(Cc2cnc(NC(=O)c3cccs3)s2)cc1 | -6.2 | -147.6 | -115.9 | -299.3 | 0.6 | -124.4 | -259.4
CC(=O)Nc1ccc(S(=O)(=O)Oc2ccc3c(c2)C(C)=CC(C)(C)N3)cc1 | nt | nt | nt | i | 2.7 | -18.1 | i
O=C(/C=C/c1ccc(O)c(O)c1)c1ccccc1O | 6.4 | -60.0 | 12.4 | -276.0 | 2.0 | -18.5 | -179.8
O=C1CC(c2ccc3c(c2)OCO3)Sc2nc3ccccc3n21 (configuration not stated) | -5.8 | 20.2 | -34.6 | -255.5 | 4.0 | -68.4 | -110.9
O=C(Nc1cccc(Oc2ccc3c(c2)C(=O)NC3=O)c1)c1cccs1 | -0.4 | 2.4 | -8.1 | 39.2* | 1.3 | 17.5 | 13.6*
CCc1ccc(/C=C2\SC(=S)N(CCCC(=O)Nc3ccccn3)C2=O)cc1 | -0.9 | -0.4 | 35.0 | 75.7* | 1.9 | 13.9 | 58.2*
COc1ccc(-c2csc3nc(-c4cccnc4)nc(N4CCC(C(N)=O)CC4)c23)cc1OC | -4.4 | 14.8 | 21.2 | 38.9* | 1.2 | 15.5 | 25.8*
Cc1ccc(S(=O)(=O)NCc2ccccc2)s1 | -5.3 | -44.5 | -19.3 | 19.1 | -0.3 | 7.0 | nt
C[C@@H]1ON(C)[C@H]2C[C@H]3c4[nH]c5c(-c6ccccc6F)cccc5c4CCN3C(=O)[C@@H]12 | -6.7 | nt | nt | nt | nt | nt | nt
CS(=O)(=O)c1ccc(Cl)c(NC(=O)c2cccc(-n3cnnn3)c2)c1 | 0.3 | -6.2 | -2.0 | 16.7 | -1.4 | 11.5 | nt
COc1ccc(S(=O)(=O)Nc2cc3c(C(C)=O)c(C)oc3c3ccccc23)cc1 | -3.4 | 26.2 | 35.1 | 41.2* | 2.2 | 47.7 | 31.9*
O=[N+]([O-])c1ccccc1COc1ccc(Cl)c2cccnc12 | -3.2 | -137.4 | -79.5 | -306.4 | 1.6 | -75.6 | -312.0
CCCCNC(=O)C[C@H]1C[C@@]2(C(=O)OC)C(=C[C@H](C(C)(C)C)O[C@@H]2C)N(CCC2=CCCCC2)C1=O | -7.5 | nt | nt | nt | nt | nt | nt
COc1cccc(C2C(C#N)=C(N)OC(C(C)(C)C)=C2C#N)c1 (configuration not stated) | 0.6 | -20.5 | -19.1 | 35.6* | 0.9 | 7.2 | 4.5
N#Cc1ccc(S(=O)(=O)NC(=O)[C@H]2O[C@@H](n3ccc(=O)[nH]c3=O)[C@H](O)[C@@H]2O)cc1 | -2.7 | nt | nt | nt | nt | nt | nt
Cc1cc(/C=C2\SC(=O)N(C)C2=O)c(C)n1-c1ccc(O)cc1 | -9.7 | -9.5 | 13.1 | -272.3 | -1.9 | -92.9 | -102.0
Cc1[nH]c2ccccc2c1SCc1nnc(SCc2ccccc2)n1C | -3.3 | -9.3 | -10.0 | 18.3 | 1.4 | 4.1 | nt
NC(=O)C1CCN(C(=O)COc2ccc3ccccc3c2Br)CC1 | -3.9 | 23.8 | 3.8 | 57.4* | 3.9 | 8.6 | 59.5*
SMILES | GalR3 antag | NR2E3 ag-1 | Gli-Sufu antag | 697 NFkB inh | NR2E3 ag-2 | Jurkat NFkB inh | 697 NFkB conf
COc1cc2c(cc1OC)-c1cc(N3CCc4ccccc43)nc(=O)n1CC2 | 8.3 | -18.6 | 0.6 | 35.1* | -1.9 | -10.7 | 19.1
COC(=O)CCN1CCSCCS1(=O)=O | -3.8 | nt | nt | nt | nt | nt | nt
O=C(N[C@@H]1C/C=C\C[C@H](CC(=O)N(CCO)Cc2ccccc2)C(=O)N[C@@H](Cc2ccccc2)COC1=O)OCC1c2ccccc2-c2ccccc21 | 4.0 | -5.7 | 39.5 | -1.0 | nt | -2.0 | nt
CC(=O)Nc1ccc(/C(C)=N/Nc2nc(Nc3ccccc3)nc(N3CCOCC3)n2)cc1 | -3.1 | 28.3 | 26.3 | 53.0* | 1.2 | -19.8 | 17.5
O=C(O)C1CC=CCC1C(=O)Nc1ccc(S(=O)(=O)N2CCCc3ccccc32)cc1 (configuration not stated) | -0.8 | -14.8 | 2.4 | -264.9 | -0.7 | 4.7 | -135.8
CN1CCN(CCCNC(=O)c2ccc(/C=C3\Sc4ccccc4N(Cc4ccc(F)cc4)C3=O)cc2)CC1 | -5.2 | 14.9 | 8.2 | nt | nt | nt | nt
COCC1CN(CCc2ccc(F)cc2)S(=O)(=O)c2c(OCCN3C(=O)[C@@H]4[C@H](C3=O)[C@@H]3C=C[C@H]4C3)cccc2O1 (some centres not stated) | -2.5 | nt | nt | nt | nt | nt | nt
Cc1ccc(S(=O)(=O)NN=C2CCc3ccccc32)cc1 | -7.4 | -17.1 | nt | nt | nt | nt | nt
CC(=O)/C(C#N)=C1\NC(=O)C(Cc2ccc(C)c(Cl)c2)S1 (configuration not stated) | -2.8 | -26.1 | 6.7 | i | -3.9 | 2.6 | -491.9
Cc1ccc(NC(=O)c2ccc3c(c2)OCCO3)cc1C | -8.3 | -70.6 | -151.0 | -263.6 | 2.5 | -83.7 | -367.5
Cc1ccc(NC(=S)NCc2ccc(Cl)cc2)c(C)c1 | -2.0 | -22.1 | -12.1 | -11.8 | 4.2 | -0.3 | nt
O=C(NNc1ccc([N+](=O)[O-])cc1)c1ccccc1Cl | 9.4 | 6.0 | -1.8 | 20.3 | -1.1 | 3.3 | nt
